From ChEMBL document CHEMBL5329174, “Discovery of benzoxazole-thiazolidinone hybrids as promising antibacterial agents against Staphylococcus aureus and Enterococcus species” (RSC Med Chem, 2023)
≈ marks a conversion by molar mass, not a printed value.

Assays:
[1] = system: Enterococcus faecalis; assay: Antibacterial activity against vancomycin-susceptible Enterococcus faecalis NR 31884 assessed as inhibition of bacterial growth incubated for 18 to 24 hrs by broth microdilution assay; assay type: functional; settings: time 18-24 hrs
Summary of the method: (§1)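 CLSI broth microdilution in cation-supplemented Mueller–Hinton broth II; overnight starter cultures (37 °C, shaking, 18–24 h) adjusted by OD600 to ~10^6 CFU/mL. Compounds dosed from DMSO stocks (10 mg/mL stock) as two-fold dilutions, 64–0.5 mg/L. Plates held 37 °C, 18–24 h. MIC = lowest concentration without visible growth. Three independent runs, each in duplicate.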

[2] = system: Enterococcus faecalis; assay: Antibacterial activity against vancomycin-susceptible Enterococcus faecalis NR 31885 assessed as inhibition of bacterial growth incubated for 18 to 24 hrs by broth microdilution assay; assay type: functional; settings: time 18-24 hrs; summary of the method: as §1
[3] = system: Enterococcus faecalis; assay: Antibacterial activity against vancomycin-susceptible Enterococcus faecalis NR 31886 assessed as inhibition of bacterial growth incubated for 18 to 24 hrs by broth microdilution assay; assay type: functional; settings: time 18-24 hrs; summary of the method: as §1
[4] = system: Enterococcus faecalis; assay: Antibacterial activity against vancomycin-susceptible Enterococcus faecalis NR 31887 assessed as inhibition of bacterial growth incubated for 18 to 24 hrs by broth microdilution assay; assay type: functional; settings: time 18-24 hrs; summary of the method: as §1
[5] = system: Enterococcus faecalis; assay: Antibacterial activity against vancomycin-susceptible Enterococcus faecalis NR 31888 assessed as inhibition of bacterial growth incubated for 18 to 24 hrs by broth microdilution assay; assay type: functional; settings: time 18-24 hrs; summary of the method: as §1
[6] = system: Enterococcus faecium; assay: Antibacterial activity against vancomycin-resistant Enterococcus faecium NR 31903 assessed as inhibition of bacterial growth
[7] = system: Enterococcus faecium; assay: Antibacterial activity against vancomycin-resistant Enterococcus faecium NR 31909 assessed as inhibition of bacterial growth
[8] = system: Enterococcus faecium; assay: Antibacterial activity against vancomycin-resistant Enterococcus faecium NR 31912 assessed as inhibition of bacterial growth
[9] = system: Escherichia coli; assay: Antibacterial activity against Escherichia coli ATCC 25922 assessed as reduction in bacterial growth; assay type: functional; summary of the method: as §1
[10] = system: Staphylococcus aureus; assay: Antibacterial activity against Staphylococcus aureus ATCC 29213 assessed as reduction in bacterial growth; assay type: functional; summary of the method: as §1
[11] = system: Klebsiella pneumoniae; assay: Antibacterial activity against Klebsiella pneumoniae BAA-1705 assessed as reduction in bacterial growth; assay type: functional; summary of the method: as §1
[12] = system: Acinetobacter baumannii; assay: Antibacterial activity against Acinetobacter baumannii BAA-1605 assessed as reduction in bacterial growth; assay type: functional; summary of the method: as §1
[13] = system: Pseudomonas aeruginosa; assay: Antibacterial activity against Pseudomonas aeruginosa ATCC 27853 assessed as reduction in bacterial growth; assay type: functional; summary of the method: as §1
[14] = system: Staphylococcus aureus; assay: Antibacterial activity against vancomycin-resistant Staphylococcus aureus VRS 1 assessed as reduction in bacterial growth; assay type: functional
Summary of the method: (§2)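 CLSI broth microdilution in cation-supplemented Mueller–Hinton broth II. Starter cultures were grown overnight at 37 °C with shaking from a single MHA colony, then diluted by OD600 to ~10^6 CFU/mL. Compounds came from 10 mg/mL DMSO stocks and were tested two-fold from 64 to 0.5 mg/L. Plates were incubated 37 °C for 18–24 h. MIC was taken as the lowest concentration with no visible growth. Three independent runs, each in duplicate.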

[15] = system: Staphylococcus aureus; assay: Antibacterial activity against vancomycin-resistant Staphylococcus aureus VRS 4 assessed as reduction in bacterial growth; assay type: functional; summary of the method: as §2
[16] = system: Staphylococcus aureus; assay: Antibacterial activity against vancomycin-resistant Staphylococcus aureus VRS 12 assessed as reduction in bacterial growth; assay type: functional; summary of the method: as §2
[17] = Cytotoxicity against african green monkey Vero cells assessed as reduction in cell viability incubated for 72 hrs by MTT assay; assay type: toxicity, cell-based; settings: chlorocebus sabaeus
Summary of the method: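 Vero (ATCC CCL-81) cells seeded at ~10^3 per well, 37 °C, 5% CO2. After 24 h, compound added at 100–12.5 μg/mL for 72 h. MTT then given for 4 h at 37 °C, formazan dissolved in DMSO, absorbance read at 540 nm. CC50 taken as the concentration giving 50% viability loss; doxorubicin as positive control; triplicate.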

[18] = system: Staphylococcus aureus; assay: Antibacterial activity against methicilin-resistant Staphylococcus aureus NRS 100 assessed as reduction in bacterial growth; assay type: functional; summary of the method: as §2
[19] = system: Staphylococcus aureus; assay: Antibacterial activity against methicilin-resistant Staphylococcus aureus NRS 119 assessed as reduction in bacterial growth; assay type: functional; summary of the method: as §2
[20] = system: Staphylococcus aureus; assay: Antibacterial activity against methicilin-resistant Staphylococcus aureus NRS 129 assessed as reduction in bacterial growth; assay type: functional; summary of the method: as §2
[21] = system: Staphylococcus aureus; assay: Antibacterial activity against methicilin-resistant Staphylococcus aureus NRS 186 assessed as reduction in bacterial growth; assay type: functional; summary of the method: as §2
[22] = system: Staphylococcus aureus; assay: Antibacterial activity against methicilin-resistant Staphylococcus aureus NRS 191 assessed as reduction in bacterial growth; assay type: functional; summary of the method: as §2
[23] = system: Staphylococcus aureus; assay: Antibacterial activity against methicilin-resistant Staphylococcus aureus NRS 192 assessed as reduction in bacterial growth; assay type: functional; summary of the method: as §2
[24] = system: Staphylococcus aureus; assay: Antibacterial activity against methicilin-resistant Staphylococcus aureus NRS 193 assessed as reduction in bacterial growth; assay type: functional; summary of the method: as §2
[25] = system: Staphylococcus aureus; assay: Antibacterial activity against methicilin-resistant Staphylococcus aureus NRS 194 assessed as reduction in bacterial growth; assay type: functional; summary of the method: as §2
[26] = system: Staphylococcus aureus; assay: Antibacterial activity against methicilin-resistant Staphylococcus aureus NRS 198 assessed as reduction in bacterial growth; assay type: functional; summary of the method: as §2

Compound | MIC [9] | MIC [10] | MIC [11] | MIC [12] | MIC [13] | other results
CN(C)c1ccc(O)c2c1C[C@H]1C[C@H]3[C@H](N(C)C)C(O)=C(C(N)=O)C(=O)[C@@]3(O)C(O)=C1C2=O [MINOCYCLINE] | – | – | – | – | – | MIC [1]: 0.5 µg/mL (≈ 1.09 µM); MIC [2]: 0.5 µg/mL (≈ 1.09 µM); MIC [3]: 0.5 µg/mL (≈ 1.09 µM); MIC [4]: 8 µg/mL (≈ 17.5 µM); MIC [5]: 0.5 µg/mL (≈ 1.09 µM); MIC [6]: 8 µg/mL (≈ 17.5 µM); MIC [7]: 8 µg/mL (≈ 17.5 µM); MIC [8]: 8 µg/mL (≈ 17.5 µM)
CSc1ccc(/C=C2\S/C(=N/c3nc4ccccc4o3)NC2=O)cc1 | > 64 µg/mL | 32 µg/mL (≈ 87.1 µM) | > 64 µg/mL | > 64 µg/mL | > 64 µg/mL | –
O=C1N/C(=N\c2nc3ccccc3o2)S/C1=C\c1cccc(F)c1 | > 64 µg/mL | 8 µg/mL (≈ 23.6 µM) | > 64 µg/mL | > 64 µg/mL | > 64 µg/mL | –
O=C1CS/C(=N/c2nc3ccccc3o2)N1 | > 64 µg/mL | 8 µg/mL (≈ 34.3 µM) | > 64 µg/mL | > 64 µg/mL | > 64 µg/mL | –
O=C1N/C(=N\c2nc3ccccc3o2)S/C1=C\c1cccs1 | > 64 µg/mL | 16 µg/mL (≈ 48.9 µM) | > 64 µg/mL | > 64 µg/mL | > 64 µg/mL | –
O=C1N/C(=N\c2nc3ccccc3o2)S/C1=C\c1ccc([N+](=O)[O-])cc1 | > 64 µg/mL | > 64 µg/mL | > 64 µg/mL | > 64 µg/mL | > 64 µg/mL | –
O=C1N/C(=N\c2nc3ccccc3o2)S/C1=C\c1ccccc1Cl | > 64 µg/mL | 16 µg/mL (≈ 45 µM) | > 64 µg/mL | > 64 µg/mL | > 64 µg/mL | –
O=C1N/C(=N\c2nc3ccccc3o2)S/C1=C\c1ccc(Br)cc1 | > 64 µg/mL | 32 µg/mL (≈ 79.9 µM) | > 64 µg/mL | > 64 µg/mL | > 64 µg/mL | –
O=C1N/C(=N\c2nc3ccccc3o2)S/C1=C\c1cccc([N+](=O)[O-])c1 | > 64 µg/mL | > 64 µg/mL | > 64 µg/mL | > 64 µg/mL | > 64 µg/mL | –
O=C1N/C(=N\c2nc3ccccc3o2)S/C1=C\c1ccccc1 | > 64 µg/mL | 4 µg/mL (≈ 12.4 µM) | > 64 µg/mL | > 64 µg/mL | > 64 µg/mL | –
CN[C@H](CC(C)C)C(=O)N[C@H]1C(=O)N[C@@H](CC(N)=O)C(=O)N[C@H]2C(=O)N[C@H]3C(=O)N[C@H](C(=O)N[C@H](C(=O)O)c4cc(O)cc(O)c4-c4cc3ccc4O)[C@H](O)c3ccc(c(Cl)c3)Oc3cc2cc(c3O[C@@H]2O[C@H](CO)[C@@H](O)[C@H](O)[C@H]2O[C@H]2C[C@](C)(N)[C@H](O)[C@H](C)O2)Oc2ccc(cc2Cl)[C@H]1O [VANCOMYCIN] | – | – | – | – | – | MIC [14]: > 64 µg/mL; MIC [15]: > 64 µg/mL; MIC [16]: > 64 µg/mL; MIC [1]: 2 µg/mL (≈ 1.38 µM); MIC [2]: 2 µg/mL (≈ 1.38 µM); MIC [3]: 2 µg/mL (≈ 1.38 µM); MIC [4]: 2 µg/mL (≈ 1.38 µM); MIC [5]: 2 µg/mL (≈ 1.38 µM)
O=C1N/C(=N\c2nc3ccccc3o2)S/C1=C\c1ccc(F)cc1 | > 64 µg/mL | 8 µg/mL (≈ 23.6 µM) | > 64 µg/mL | > 64 µg/mL | > 64 µg/mL | –
O=C1N/C(=N\c2nc3ccccc3o2)S/C1=C\c1ccc(Cl)cc1 | > 64 µg/mL | 8 µg/mL (≈ 22.5 µM) | > 64 µg/mL | > 64 µg/mL | > 64 µg/mL | –
O=C1N/C(=N\c2nc3ccccc3o2)S/C1=C\c1ccco1 | > 64 µg/mL | 8 µg/mL (≈ 25.7 µM) | > 64 µg/mL | > 64 µg/mL | > 64 µg/mL | –
O=C1N/C(=N\c2nc3ccccc3o2)S/C1=C\c1cccc(Cl)c1 | > 64 µg/mL | 8 µg/mL (≈ 22.5 µM) | > 64 µg/mL | > 64 µg/mL | > 64 µg/mL | –
O=C1N/C(=N\c2nc3ccccc3o2)S/C1=C\c1ccccc1F | > 64 µg/mL | 16 µg/mL (≈ 47.1 µM) | > 64 µg/mL | > 64 µg/mL | > 64 µg/mL | –
COc1ccc(/C=C2\S/C(=N/c3nc4ccccc4o3)NC2=O)cc1O | > 64 µg/mL | 4 µg/mL (≈ 10.9 µM) | > 64 µg/mL | > 64 µg/mL | > 64 µg/mL | –
O=C1N/C(=N\c2nc3ccccc3o2)S/C1=C\c1ccccn1 | > 64 µg/mL | 8 µg/mL (≈ 24.8 µM) | > 64 µg/mL | > 64 µg/mL | > 64 µg/mL | –
COc1cccc2c1C(=O)c1c(O)c3c(c(O)c1C2=O)C[C@@](O)(C(=O)CO)C[C@@H]3O[C@H]1C[C@H](N)[C@H](O)[C@H](C)O1 [DOXORUBICIN] | – | – | – | – | – | CC50 at 72 h [17]: 10 µg/mL (≈ 18.4 µM)
O=C1N/C(=N\c2nc3ccccc3o2)S/C1=C\c1ccccc1[N+](=O)[O-] | > 64 µg/mL | 8 µg/mL (≈ 21.8 µM) | > 64 µg/mL | > 64 µg/mL | > 64 µg/mL | –
COc1cccc(/C=C2\S/C(=N/c3nc4ccccc4o3)NC2=O)c1 | > 64 µg/mL | > 64 µg/mL | > 64 µg/mL | > 64 µg/mL | > 64 µg/mL | –
COc1ccc(/C=C2\S/C(=N/c3nc4ccccc4o3)NC2=O)cc1 | > 64 µg/mL | > 64 µg/mL | > 64 µg/mL | > 64 µg/mL | > 64 µg/mL | –
CN(C)c1ccc(/C=C2\S/C(=N/c3nc4ccccc4o3)NC2=O)cc1 | > 64 µg/mL | > 64 µg/mL | > 64 µg/mL | > 64 µg/mL | > 64 µg/mL | –
C[C@@H](O)[C@H]1C(=O)N2C(C(=O)O)=C(S[C@@H]3CN[C@H](C(=O)N(C)C)C3)[C@H](C)[C@H]12 [MEROPENEM] | – | 0.125 µg/mL (≈ 0.326 µM) | – | – | – | MIC [18]: 32 µg/mL (≈ 83.4 µM); MIC [19]: 64 µg/mL (≈ 167 µM); MIC [20]: 4 µg/mL (≈ 10.4 µM); MIC [21]: 8 µg/mL (≈ 20.9 µM); MIC [22]: 64 µg/mL (≈ 167 µM); MIC [23]: 8 µg/mL (≈ 20.9 µM); MIC [24]: 64 µg/mL (≈ 167 µM); MIC [25]: 1 µg/mL (≈ 2.61 µM); MIC [26]: 64 µg/mL (≈ 167 µM); MIC [14]: 64 µg/mL (≈ 167 µM); MIC [15]: 64 µg/mL (≈ 167 µM); MIC [16]: 8 µg/mL (≈ 20.9 µM)
O=C1N/C(=N\c2nc3ccccc3o2)S/C1=C\c1ccccc1O | > 64 µg/mL | 4 µg/mL (≈ 11.9 µM) | > 64 µg/mL | > 64 µg/mL | > 64 µg/mL | –
